Hits are enriched below; roughly 3.9% of the tested compounds scored in any of these assays.
HTR2A ag: mouse Htr2a agonists via beta-arrestin recruitment, primary screen, cell-based, luminescence | 5-hydroxytryptamine receptor 2A (Mus musculus), P35363 | CHO-K1 mHTR2A beta-arrestin complementation; percent of 30 µM serotonin response | activation, % at 7.6 µM | 360,000 tested, 0.66% active;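 active = activation above a run cutoff, the mean activation of all tested compounds plus 3 SD, cut at about 14% in these data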;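 note: 0% = plate median of compound wells and 100% = 30 µM serotonin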
M1 ag: human M1 muscarinic receptor agonists, primary screen, Fluo-8 calcium fluorescence, CHO-K1 cells, HTS | CHO-K1 hM1, agonist mode; 0% DMSO, 100% acetylcholine EC100 | 360,000 tested, 0.33% active | activation, % at 3 µM | Muscarinic acetylcholine receptor M1 (Homo sapiens), P11229 | AID 588814, 2011;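 active = activation above the run's mean compound activation plus 3 SD, cut at about 16% in these data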;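 note: peak over basal fluorescence ratio within a 140 s kinetic read after compound addition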
Target sequence (P11229 whole entry, looked up): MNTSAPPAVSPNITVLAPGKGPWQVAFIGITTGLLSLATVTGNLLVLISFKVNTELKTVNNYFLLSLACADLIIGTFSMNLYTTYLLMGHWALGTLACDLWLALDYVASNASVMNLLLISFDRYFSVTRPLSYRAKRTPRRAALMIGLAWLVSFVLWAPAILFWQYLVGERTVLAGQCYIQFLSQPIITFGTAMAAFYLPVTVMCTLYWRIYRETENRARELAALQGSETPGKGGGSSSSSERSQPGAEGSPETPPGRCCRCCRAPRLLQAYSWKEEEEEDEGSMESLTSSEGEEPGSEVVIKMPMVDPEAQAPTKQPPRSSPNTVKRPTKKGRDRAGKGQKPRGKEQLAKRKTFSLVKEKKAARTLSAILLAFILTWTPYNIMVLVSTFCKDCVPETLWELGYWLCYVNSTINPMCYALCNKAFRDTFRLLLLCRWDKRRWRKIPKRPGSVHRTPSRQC
TAAR1 antag: human TAAR1 antagonists, primary screen, Fluo-8 calcium fluorescence, CHO RD-HGA16 cells | Trace amine-associated receptor 1 (Homo sapiens), Q96RJ0 | antagonist | AID 624466, 2012 | 360,000 tested, 1.5% active | inhibition, % at 3 µM;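 active = inhibition above a per-plate cutoff, the mean inhibition of test compounds on that plate plus 3 SD, cut at about 49% in these data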;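 note: 0% = DMSO plus EC80 beta-PEA response and 100% = DMSO alone without agonist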
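Test system – hTAAR1-expressing CHO RD-HGA16 cells, Gα16-coupled · Reagent – β-PEA at EC80 concentration, post-compound challenge · Compound dosing – 3 µM, single point · Timing – 140 s kinetic read after compound, 140 s after agonist · Detection – Fluo-8 intracellular calcium dye fluorescence, real-time kinetic reads · Control set – DMSO and EC80 PEA controls · Repeats – n of 1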
M1 antag: human M1 muscarinic receptor antagonists, primary screen, CHO-K1 cells, Fluo-8 calcium fluorescence, 1536-well | 360,000 tested, 1.3% active | AID 588852, 2011 | CHO-K1 hM1, ACh EC80 antagonist | inhibition, % at 3 µM;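 active = percent inhibition above its own plate's cutoff, namely the mean of that plate's compound wells plus 3 SD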;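 note: peak over basal fluorescence ratio during 140 s after agonist addition; 0% = ACh EC80 plus DMSO and 100% = DMSO alone without agonist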
TAAR1 agonist: human TAAR1 agonists, primary screen, Fluo-8 calcium fluorescence, CHO RD-HGA16 cells; AID 624467, 2012; 360,000 tested, 0.99% active; Trace amine-associated receptor 1 (Homo sapiens), Q96RJ0; vehicle wells 0%, saturating PEA agonist 100%; activation, % at 3 µM;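 active = activation above the mean activation of all test compounds in the run plus 3 SD, cut at about 38% in these data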
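Test system: RD-HGA16 (CHO) cells co-expressing Gα16 and hTAAR1; dosing: one-point dosing at 3 µM (nominal); timing: 17-24 h seeding, 75 min 37 °C dye, 30 min RT; signal: kinetic Fluo-8 calcium fluorescence; read-out basis: % activation relative to PEA EC100 response; controls: DMSO and PEA EC100; replicates: n 1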
CHRM1 PAM: human M1 muscarinic receptor positive allosteric modulators, primary screen, CHO-K1 cells, Fluo-8 calcium fluorescence, 1536-well; Muscarinic acetylcholine receptor M1 (Homo sapiens), P11229; CHO-K1 hM1, ACh EC20; 0% = ACh EC20, 100% = maximal ACh; activation, % at 3 µM; 360,000 tested, 0.088% active; AID 588819, 2011; in the data active = activation above about 19%, passing the limit was not always enough
TAAR1 nonsel count: nonselective antagonists in TAAR1 counter-screen cells, counter-screen for hTAAR1 antagonist project, cell-based, fluorescence, calcium | shares compounds with TAAR1 antag | counterscreen cell line, antagonist mode | inhibition, % at 3 µM | 2,400 tested, 77% active; in the data active = inhibition above about 22%;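 note: CHO-Ga16 host cells stimulated with ATP at an EC80 level; 0% = agonist EC80 plus vehicle and 100% = vehicle without agonist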
TAAR1 antag conf: human TAAR1 antagonists, retest of hits, confirmation, cell-based, fluorescence. TAAR1-expressing cells, fluorescence antagonist read-out. shares compounds with TAAR1 antag. inhibition, % at 3 µM. 2,400 tested, 40% active; in the data active = inhibition above about 49%;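 note: CHO-Ga16 host cells challenged with agonist PEA near its EC80; 0% = agonist at EC80 plus vehicle and 100% = vehicle with no agonist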
Ga16 ag counter: calcium activation in Ga16-expressing cells, counter-screen for TAAR1 antagonist project, cell-based, fluorescence; shares compounds with TAAR1 antag; agonist counterscreen; activation, % at 3 µM; 2,400 tested, 18% active; AID 651953, 2012; in the data active = activation above about 12%;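 note: 0% = vehicle wells and 100% = saturating stimulus response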
TAAR1 ag count: TAAR1 activation by candidate antagonists – cell-based, fluorescence, counter-screen for TAAR1 antagonist project; activation, % at 3 µM; 2,400 tested, 2% active; hTAAR1 cell line, agonist mode; shares compounds with TAAR1 antag; in the data active = activation above about 37%;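 note: CHO cells stably expressing TAAR1 with calcium dye readout; 0% = DMSO vehicle and 100% = full agonist response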
Starred values were filed as active, the others as inactive; . = not tested or not shown; ! = not active in a repeat.

SMILES	HTR2A ag	M1 ag	TAAR1 antag	M1 antag	TAAR1 agonist	CHRM1 PAM	TAAR1 nonsel count	TAAR1 antag conf	Ga16 ag counter	TAAR1 ag count
COc1ccc(-c2nc3c(c(=O)n(C)c(=O)n3C)n2CC2CC(c3ccccc3)=NO2)cc1OC (configuration not stated)	2	1	62*	13	25	-4	30*	50*	10	11
CCC(=O)N1Cc2cc(C(=O)Nc3nccs3)nc(-c3cccc(-c4ccccc4OC)c3)c2[C@@H]1CCO	10	.	73*	.	11	.	29*	46	8	6
CCC(C)Sc1cccc(-c2nc3ccc(C)cn3c2NC2CCCCC2)c1 (configuration not stated)	-5	-4	57*!	5	24	2	35*	49*	11	15
Cc1c(CNCCCc2ccccc2)c(C(=O)O)c(C)n1Cc1ccccc1	-1	-5	-5	0	11	6	.	.	.	.
CCOc1cccc(-c2c(C(=O)N/N=C(\C)c3ccncc3)nnn2-c2nonc2N)c1	0	5	15	-21	19	16	.	.	.	.
O=C(N/N=C/c1ccccc1F)c1cccc(NC(=O)c2ccccc2Cl)c1	-5	-2	59*	2	18	-4	29*	53*	10	11
COC(=O)c1ccc(NC(=O)CNc2ccccc2)cc1	-1	-6	-18	3	1	1	.	.	.	.
Cc1ccc(C2=N/C(=C\c3coc4ccccc4c3=O)C(=O)O2)cc1	.	.	-23	.	5	.	.	.	.	.
O=[N+]([O-])c1ccc(N/N=C/c2ccccc2O)cc1	-6	0	79*	-3	37	-3	27*	84*	9	52*
O=C(c1cc(COc2c(F)cccc2F)on1)N1CCC(c2ccncc2)CC1	-3	-5	10	2	-1	-3	.	.	.	.
COc1ccc(NS(=O)(=O)c2cccc(C(=O)NCC(c3ccc(OC)cc3)N3CCCC3)c2)cc1 (configuration not stated)	-18	-5	17	-4	6	2	.	.	.	.
Cc1nn(CCc2nn[nH]n2)c2nc(-c3ccc(C4CCCCC4)cc3)cc(C(F)(F)F)c12	9	0	80*	8	8	0	89*	68*	6	3
CCOc1ccc2nc(SCC(=O)c3ccccc3)sc2c1	-2	-1	4	-1	6	-8	.	.	.	.
CC(=O)NNC(=S)NC(=O)c1ccc(C)cc1	1	-4	1	-3	1	2	.	.	.	.

Screens from PubChem BioAssay.
